According to ChEMBL document CHEMBL3045743, “Synthesis and herbicidal activity of isoindoline-1,3-dione substituted benzoxazinone derivatives containing a carboxylic ester group” (J Agric Food Chem, 2009):

Assays:
[1] = test system: Setaria viridis; assay: Post-emergence herbicidal activity against Setaria viridis (green foxtail) assessed as growth inhibition at 7.5 g.a.i./ha applied at one-leaf stage measured after 15 days; type: functional; conditions: 360 h, read-out: GI
Outline: (§1)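 Pot-grown weeds sown 5 mm deep in greenhouse clay soil (pH 6.5, 1.7% organic matter, CEC 12.9 cmol/kg) at 22-25 °C. Stock diluted with water and sprayed post-emergence: dicots at 2-leaf stage, monocots at 1-leaf stage. Untreated and DMF solvent controls were included. % growth inhibition was scored visually versus untreated controls after 15 days. Triplicates averaged.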

[2] = Phytotoxicity against Oryza sativa (rice) assessed as growth inhibition at 300 g.a.i/ha pre-emergent application measured after 15 days by greenhouse crop selectivity assay; type: organism-based, L.; conditions: in vivo, read-out: GI
Outline: (§2)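 Pre-emergence greenhouse crop selectivity test on pot-grown plants in clay soil (pH 6.5, 1.7% organic matter, 37.5% clay, CEC 12.9 cmol/kg). Stock solutions were diluted with water and applied at 300, 150, 75 or 37.5 g a.i./ha, in triplicate. After 15 days, phytotoxicity was scored visually against untreated controls as % crop growth inhibition, averaged over the triplicates.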

[3] = test system: Digitaria sanguinalis; assay: Post-emergence herbicidal activity against Digitaria sanguinalis(hairy crabgrass) assessed as growth inhibition at 15 g.a.i./ha applied at one-leaf stage measured after 15 days; type: functional; conditions: 360 h, read-out: GI; outline: as §1
[4] = test system: Gossypium; assay: Phytotoxicity against Gossypium (cotton) assessed as growth inhibition at 150 g.a.i/ha pre-emergent application measured after 15 days by greenhouse crop selectivity assay; type: organism-based; conditions: in vivo, other, 360 h; outline: as §2
[5] = test system: Chenopodium album; assay: Pre-emergence herbicidal activity against Chenopodium album assessed as growth inhibition at 37.5 g.a.i./ha applied 24 hr after seeds were sown measured after 15 days; type: functional; conditions: read-out: GI
Outline: (§3)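 Weeds sown 5 mm deep in pots of greenhouse clay soil (pH 6.5, 37.5% clay, CEC 12.9 cmol/kg) and grown at 22-25 °C. Water-diluted formulation was applied pre-emergence 24 h after sowing. Untreated and DMF solvent controls were included. Growth inhibition was visually rated in % against untreated controls after 15 days, as the mean of triplicates.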

[6] = test system: Chenopodium album; assay: Post-emergence herbicidal activity against Chenopodium album assessed as growth inhibition at 37.5 g.a.i./ha applied at two-leaf stage measured after 15 days; type: functional; conditions: 360 h, read-out: GI; outline: as §1
[7] = test system: Gossypium; assay: Phytotoxicity against Gossypium (cotton) assessed as growth inhibition at 37.5 g.a.i/ha pre-emergent application measured after 15 days by greenhouse crop selectivity assay; type: organism-based; conditions: in vivo, other, 360 h; outline: as §2
[8] = test system: Setaria viridis; assay: Pre-emergence herbicidal activity against Setaria viridis (green foxtail) assessed as growth inhibition at 75 g.a.i./ha applied 24 hr after seeds were sown measured after 15 days; type: functional; conditions: read-out: GI
Outline: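 Preliminary pre-emergence screen at a single rate of 75 g a.i./ha. Stock diluted with water and sprayed on greenhouse pots 24 h after seeds were sown 5 mm deep in clay soil (pH 6.5, 1.7% organic matter); grown at 22-25 °C. Untreated and DMF solvent controls included; triplicate. Visual % growth inhibition vs untreated after 15 days, averaged and banded (>80% top band).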

[9] = test system: Glycine max; assay: Phytotoxicity against Glycine max (soybean) assessed as growth inhibition at 150 g.a.i/ha pre-emergent application measured after 15 days by greenhouse crop selectivity assay; type: organism-based; conditions: in vivo, other, 360 h; outline: as §2
[10] = test system: Arachis hypogaea; assay: Phytotoxicity against Arachis hypogaea (peanut) assessed as growth inhibition at 75 g.a.i/ha pre-emergent application measured after 15 days by greenhouse crop selectivity assay; type: organism-based; conditions: in vivo, other, 360 h; outline: as §2
[11] = test system: Abutilon theophrasti; assay: Pre-emergence herbicidal activity against Abutilon theophrasti (velvetleaf) assessed as growth inhibition at 7.5 g.a.i./ha applied 24 hr after seeds were sown measured after 15 days; type: functional; conditions: read-out: GI; outline: as §3
[12] = test system: Amaranthus spinosus; assay: Pre-emergence herbicidal activity against Amaranthus spinosus assessed as growth inhibition at 7.5 g.a.i./ha applied 24 hr after seeds were sown measured after 15 days; type: functional; conditions: read-out: GI; outline: as §3
[13] = test system: Chenopodium album; assay: Pre-emergence herbicidal activity against Chenopodium album assessed as growth inhibition at 7.5 g.a.i./ha applied 24 hr after seeds were sown measured after 15 days; type: functional; conditions: read-out: GI; outline: as §3
[14] = Phytotoxicity against Triticum aestivum (wheat) assessed as growth inhibition at 300 g.a.i/ha pre-emergent application measured after 15 days by greenhouse crop selectivity assay; type: organism-based; conditions: in vivo, read-out: GI; outline: as §2
[15] = test system: Oryza sativa; assay: Phytotoxicity against Oryza sativa (rice) assessed as growth inhibition at 7.5 to 60 g.a.i/ha post-emergent application measured after 15 days by greenhouse crop selectivity assay; type: organism-based, L.; conditions: in vivo, other, 360 h
Outline: (§4)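 Postemergence crop selectivity test on pot-grown plants in a greenhouse, in clay soil (pH 6.5, 1.7% organic matter, CEC 12.9 cmol/kg). Stock was diluted with water and sprayed at 60, 30, 15 or 7.5 g a.i./ha, in triplicate. Growth inhibition was rated visually against untreated controls after 15 days and given as the triplicate mean percentage.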

[16] = test system: Chenopodium album; assay: Post-emergence herbicidal activity against Chenopodium album assessed as growth inhibition at 7.5 g.a.i./ha applied at two-leaf stage measured after 15 days; type: functional; conditions: 360 h, read-out: GI; outline: as §1
[17] = test system: Triticum aestivum; assay: Phytotoxicity against Triticum aestivum (wheat) assessed as growth inhibition at 37.5 g.a.i/ha pre-emergent application measured after 15 days by greenhouse crop selectivity assay; type: organism-based; conditions: in vivo, other, 360 h; outline: as §2
[18] = test system: Chenopodium album; assay: Pre-emergence herbicidal activity against Chenopodium album assessed as growth inhibition at 15 g.a.i./ha applied 24 hr after seeds were sown measured after 15 days; type: functional; conditions: read-out: GI; outline: as §3
[19] = test system: Gossypium; assay: Phytotoxicity against Gossypium (cotton) assessed as growth inhibition at 7.5 to 60 g.a.i/ha post-emergent application measured after 15 days by greenhouse crop selectivity assay; type: organism-based; conditions: in vivo, other, 360 h; outline: as §4
[20] = test system: Abutilon theophrasti; assay: Pre-emergence herbicidal activity against Abutilon theophrasti (velvetleaf) assessed as growth inhibition at 37.5 g.a.i./ha applied 24 hr after seeds were sown measured after 15 days; type: functional; conditions: read-out: GI; outline: as §3
[21] = test system: Echinochloa crus-galli; assay: Pre-emergence herbicidal activity against Echinochloa crus-galli (barnyard grass) assessed as growth inhibition at 7.5 g.a.i./ha applied 24 hr after seeds were sown measured after 15 days; type: functional; conditions: read-out: GI; outline: as §3
[22] = test system: Arachis hypogaea; assay: Phytotoxicity against Arachis hypogaea (peanut) assessed as growth inhibition at 37.5 g.a.i/ha pre-emergent application measured after 15 days by greenhouse crop selectivity assay; type: organism-based; conditions: in vivo, other, 360 h; outline: as §2
[23] = test system: Digitaria sanguinalis; assay: Pre-emergence herbicidal activity against Digitaria sanguinalis (hairy crabgrass) assessed as growth inhibition at 15 g.a.i./ha applied 24 hr after seeds were sown measured after 15 days; type: functional; conditions: read-out: GI; outline: as §3
[24] = test system: Amaranthus; assay: Pre-emergence herbicidal activity against Amaranthus ascendens assessed as growth inhibition at 75 g.a.i./ha applied 24 hr after seeds were sown measured after 15 days; type: functional; conditions: read-out: GI; outline: as §3
[25] = test system: Setaria viridis; assay: Pre-emergence herbicidal activity against Setaria viridis (green foxtail) assessed as growth inhibition at 15 g.a.i./ha applied 24 hr after seeds were sown measured after 15 days; type: functional; conditions: read-out: GI; outline: as §3
[26] = test system: Abutilon theophrasti; assay: Post-emergence herbicidal activity against Abutilon theophrasti (velvetleaf) assessed as growth inhibition at 75 g.a.i./ha applied at two-leaf stage measured after 15 days; type: functional; conditions: 360 h, read-out: GI; outline: as §1
[27] = test system: Echinochloa crus-galli; assay: Pre-emergence herbicidal activity against Echinochloa crus-galli (barnyard grass) assessed as growth inhibition at 75 g.a.i./ha applied 24 hr after seeds were sown measured after 15 days; type: functional; conditions: read-out: GI; outline: as §3
[28] = test system: Digitaria sanguinalis; assay: Pre-emergence herbicidal activity against Digitaria sanguinalis (hairy crabgrass) assessed as growth inhibition at 37.5 g.a.i./ha applied 24 hr after seeds were sown measured after 15 days; type: functional; conditions: read-out: GI; outline: as §3
[29] = Phytotoxicity against Oryza sativa (rice) assessed as growth inhibition at 75 g.a.i/ha pre-emergent application measured after 15 days by greenhouse crop selectivity assay; type: organism-based, L.; conditions: in vivo, 75 g.a.i/ha, read-out: GI; outline: as §2

Row | Structure (SMILES) | inhibition of growth at 7.5 g/ha [1] [%] | inhibition at 360 h [2] [%] | inhibition of growth at 15 g/ha [3] [%] | growth inhibition (GI) [4] | inhibition of growth at 37.5 g/ha [5] [%] | inhibition of growth at 37.5 g/ha [6] [%] | growth inhibition (GI) [7] | inhibition of growth at 75 g/ha [8] [%] | growth inhibition (GI) [10] | inhibition of growth at 7.5 g/ha [11] [%] | inhibition of growth at 7.5 g/ha [12] [%] | inhibition of growth at 7.5 g/ha [13] [%] | inhibition at 360 h [14] [%] | Activity [15] | inhibition of growth at 7.5 g/ha [16] [%] | inhibition of growth at 15 g/ha [18] [%] | Activity [19] | inhibition of growth at 37.5 g/ha [20] [%] | inhibition of growth at 7.5 g/ha [21] [%] | growth inhibition (GI) [22] | other results
1 | CCOC(=O)C(CC)N1C(=O)C(C)Oc2cc(F)c(N3C(=O)C4=C(CCCC4)C3=O)cc21 (stereo not drawn) | 20 | > 10 | 50 | Not Active | 100 | 100 | Not Active | > 80 | Not Active | 0 | 100 | 100 | > 10 | Toxic | 100 | 100 | Toxic | 70 | 0 | Not Active | growth inhibition (GI) [9]: Not Active; growth inhibition (GI) [17]: Not Active; inhibition of growth at 15 g/ha [23]: 0%; inhibition of growth at 75 g/ha [24]: > 80%; inhibition of growth at 15 g/ha [25]: 0%; inhibition of growth at 75 g/ha [26]: > 80%; inhibition of growth at 75 g/ha [27]: > 80%; inhibition of growth at 37.5 g/ha [28]: 0%
2 | CCOC(=O)C(C)N1C(=O)C(C)Oc2cc(F)c(N3C(=O)C4=C(CCCC4)C3=O)cc21 (stereo not drawn) | 20 | > 10 | 30 | Not Active | 100 | 100 | Not Active | > 80 | Not Active | 0 | 90 | 100 | > 10 | Toxic | 100 | 100 | Toxic | 20 | 0 | Not Active | inhibition at 360 h [29]: > 10%; growth inhibition (GI) [9]: Not Active; growth inhibition (GI) [17]: Not Active; inhibition of growth at 15 g/ha [23]: 40%; inhibition of growth at 75 g/ha [24]: > 80%; inhibition of growth at 15 g/ha [25]: 40%; inhibition of growth at 75 g/ha [26]: > 80%; inhibition of growth at 75 g/ha [27]: > 80%; inhibition of growth at 37.5 g/ha [28]: 80%
3 | COC(=O)C(C)N1C(=O)C(C)Oc2cc(F)c(N3C(=O)C4=C(CCCC4)C3=O)cc21 (stereo not drawn) | 10 | > 10 | 20 | Not Active | 100 | 100 | Not Active | > 80 | Not Active | 50 | 100 | 100 | > 10 | Toxic | 100 | 100 | Toxic | 70 | 0 | Not Active | inhibition at 360 h [29]: > 10%; growth inhibition (GI) [9]: Not Active; growth inhibition (GI) [17]: Not Active; inhibition of growth at 15 g/ha [23]: 10%; inhibition of growth at 75 g/ha [24]: > 80%; inhibition of growth at 15 g/ha [25]: 10%; inhibition of growth at 75 g/ha [26]: > 80%; inhibition of growth at 75 g/ha [27]: > 80%; inhibition of growth at 37.5 g/ha [28]: 50%
4 | C#CCN1C(=O)COc2cc(F)c(N3C(=O)C4=C(CCCC4)C3=O)cc21 [FLUMIOXAZIN] | 80 | > 10 | 90 | Not Active | 100 | 100 | Not Active | > 80 | Not Active | 50 | 100 | 100 | > 10 | Toxic | 100 | 100 | Toxic | 100 | 0 | Not Active | inhibition at 360 h [29]: > 10%; inhibition of growth at 15 g/ha [23]: 50%; inhibition of growth at 75 g/ha [24]: > 80%; inhibition of growth at 15 g/ha [25]: 50%; inhibition of growth at 75 g/ha [26]: > 80%; inhibition of growth at 75 g/ha [27]: > 80%; inhibition of growth at 37.5 g/ha [28]: 80%
